Results: ChEMBL document CHEMBL1135838, “alpha(1)-Adrenoceptor agonists: the identification of novel alpha(1A )subtype selective 2'-heteroaryl-2-(phenoxymethyl)imidazolines” (Bioorg Med Chem Lett, 2002)

Legend:
[1] = biological target: T1, Alpha-1B adrenergic receptor (Homo sapiens, UniProt P35368); experiment: Activation of recombinant human adrenergic, alpha-1B receptor expressed in rat-1 fibroblasts determined via calcium mobilization through Gq coupled PLC pathway; type: functional
T1 sequence (P35368 whole entry): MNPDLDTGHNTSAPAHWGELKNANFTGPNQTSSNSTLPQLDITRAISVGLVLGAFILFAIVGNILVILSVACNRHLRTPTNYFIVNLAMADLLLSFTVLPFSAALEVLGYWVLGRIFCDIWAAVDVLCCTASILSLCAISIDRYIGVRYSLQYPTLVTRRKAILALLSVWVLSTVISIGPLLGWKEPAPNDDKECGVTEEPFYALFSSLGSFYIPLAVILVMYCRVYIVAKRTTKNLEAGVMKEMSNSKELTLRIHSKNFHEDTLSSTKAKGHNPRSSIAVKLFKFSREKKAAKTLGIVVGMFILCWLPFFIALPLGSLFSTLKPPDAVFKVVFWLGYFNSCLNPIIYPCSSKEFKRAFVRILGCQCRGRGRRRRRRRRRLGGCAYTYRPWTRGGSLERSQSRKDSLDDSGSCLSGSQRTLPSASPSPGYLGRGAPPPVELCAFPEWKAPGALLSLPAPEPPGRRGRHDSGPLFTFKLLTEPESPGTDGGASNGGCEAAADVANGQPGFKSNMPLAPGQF
How it was run: (§1)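 Rat-1 fibroblasts stably expressing cloned human α1A (clone #137-12), α1B (clone #37-11) or α1D (clone #16-7) adrenoceptor were loaded with the Calcium Green calcium-sensitive dye. Gq/PLC-coupled calcium mobilization was read on a FLIPR. Eleven-point concentration–response curves, with a top concentration typically 5 μM, were normalized to the 40 μM phenylephrine response to give pEC50 and % efficacy. Values are the mean of ≥2 experiments.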

[2] = biological target: T2, Alpha-1D adrenergic receptor (Homo sapiens, UniProt P25100); experiment: Activation of recombinant human adrenergic, alpha-1D receptor expressed in rat-1 fibroblasts assayed via calcium mobilization through Gq coupled PLC pathway; type: functional; how it was run: as §1
T2 sequence (P25100 whole entry): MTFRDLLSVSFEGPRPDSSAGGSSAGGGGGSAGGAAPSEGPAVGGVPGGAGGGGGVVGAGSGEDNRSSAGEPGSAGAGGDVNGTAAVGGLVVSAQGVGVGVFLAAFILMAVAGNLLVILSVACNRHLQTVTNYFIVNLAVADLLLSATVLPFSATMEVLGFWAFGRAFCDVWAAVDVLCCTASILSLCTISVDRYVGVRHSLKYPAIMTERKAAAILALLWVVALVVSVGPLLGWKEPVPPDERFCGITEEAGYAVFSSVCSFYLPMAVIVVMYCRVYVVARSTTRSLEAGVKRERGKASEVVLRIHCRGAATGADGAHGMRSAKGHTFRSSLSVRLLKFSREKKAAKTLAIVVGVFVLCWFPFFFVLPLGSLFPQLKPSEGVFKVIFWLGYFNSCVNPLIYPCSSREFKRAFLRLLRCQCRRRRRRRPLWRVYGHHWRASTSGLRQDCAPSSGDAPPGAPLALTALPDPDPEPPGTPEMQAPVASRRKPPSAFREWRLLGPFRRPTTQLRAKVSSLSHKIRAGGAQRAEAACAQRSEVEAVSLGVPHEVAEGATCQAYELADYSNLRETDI

[3] = biological target: T3, Alpha-1A adrenergic receptor (Homo sapiens, UniProt P35348); experiment: Activation of recombinant human adrenergic,alpha-1A receptor expressed in rat-1 fibroblasts determined via calcium mobilization through Gq coupled PLC pathway; type: functional; how it was run: as §1
T3 sequence (P35348 whole entry): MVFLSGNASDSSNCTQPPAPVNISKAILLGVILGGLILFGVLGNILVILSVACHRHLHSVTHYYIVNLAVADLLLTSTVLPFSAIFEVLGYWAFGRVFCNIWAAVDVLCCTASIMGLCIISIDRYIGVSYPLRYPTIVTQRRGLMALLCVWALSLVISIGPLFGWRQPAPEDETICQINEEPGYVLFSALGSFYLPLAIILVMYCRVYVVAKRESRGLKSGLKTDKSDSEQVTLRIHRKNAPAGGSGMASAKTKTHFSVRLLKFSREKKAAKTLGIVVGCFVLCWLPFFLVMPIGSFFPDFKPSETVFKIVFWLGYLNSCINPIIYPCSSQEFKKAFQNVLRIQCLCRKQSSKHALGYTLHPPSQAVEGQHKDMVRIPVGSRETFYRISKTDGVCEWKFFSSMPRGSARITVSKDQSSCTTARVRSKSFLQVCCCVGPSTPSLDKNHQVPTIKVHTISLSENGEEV

[4] = biological target: T4, Alpha-1B adrenergic receptor (Homo sapiens) (UniProt P35368); experiment: Activation of human alpha-1B receptor expressed in rat-1 fibroblasts by calcium mobilization of Gq coupled PLC as percent phenylephrine (40 uM) response; type: functional; how it was run: as §1
T4 sequence (whole entry): T1 sequence (P35368 whole entry)

[5] = biological target: T5, Alpha-1A adrenergic receptor (Homo sapiens) (UniProt P35348); experiment: Ability to activate cloned human alpha-1A receptor expressed in rat-1 fibroblasts via calcium mobilization through Gq coupled PLC pathway expressed as percent of phenylephrine (40 uM) response; type: functional; how it was run: as §1
T5 sequence (whole entry): T3 sequence (P35348 whole entry)

[6] = biological target: T1, Alpha-1B adrenergic receptor; experiment: Binding affinity of compound towards human Alpha-1B adrenergic receptor expressed in rat fibroblast membranes; type: cell membranes, Membrane
How it was run: (§2)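 Radioligand binding was run on membranes from Rat-1 fibroblasts expressing human α1A, α1B or α1D adrenoceptor. Affinity is reported as pIC50 (±SEM), the mean of at least two experiments.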

[7] = biological target: T3, Alpha-1A adrenergic receptor; experiment: Binding affinity of compound towards Alpha-1A adrenergic receptor using membranes prepared from Rat-1 fibroblasts expressing human Alpha-1A adrenergic receptor; how it was run: as §2
[8] = biological target: T2, Alpha-1D adrenergic receptor; experiment: Binding affinity of compound towards human Alpha-1D adrenergic receptor expressed in rat-1 fibroblast membranes; type: cell membranes; how it was run: as §2
[9] = biological target: T6, Alpha-1D adrenergic receptor (Homo sapiens) (UniProt P25100); experiment: Ability to activate human alpha-1D receptor expressed in rat-1 fibroblasts as calcium mobilization through Gq coupled PLC pathway relative to phenylephrine response; type: functional; how it was run: as §1
T6 sequence (whole entry): T2 sequence (P25100 whole entry)

| SMILES | EC50 [1] [nM] | EC50 [2] [nM] | EC50 [3] [nM] | Max [4] [%] | Max [5] [%] | IC50 [6] [nM] | IC50 [7] [nM] | IC50 [8] [nM] | Max [9] [%] |
| --- | --- | --- | --- | --- | --- | --- | --- | --- | --- |
| c1ccc(-c2cc[nH]n2)c(OCC2=NCCN2)c1 | 79.4 | > 100000 | 5.01 | 39 | 119 |  |  |  |  |
| c1ccc(-c2ccncn2)c(OCC2=NCCN2)c1 | > 100000 | > 100000 | > 100000 |  |  |  |  |  |  |
| Cc1ccnc(-c2ccccc2OCC2=NCCN2)c1 | > 100000 | > 100000 | > 100000 |  |  | 2450 | 1290 | 1410 |  |
| c1ccc(-c2ccccc2OCC2=NCCN2)nc1 | > 100000 | > 100000 | 12.6 |  |  | 2040 | 115 | 1120 |  |
| c1coc(-c2ccccc2OCC2=NCCN2)c1 | 10 | > 100000 | 1.26 | 110 | 106 |  |  |  |  |
| c1ccc(-c2ccccc2NCC2=NCCN2)cc1 | > 100000 | 794 | 7.94 |  | 101 |  |  |  | 20 |
| c1ccc(-c2ccns2)c(OCC2=NCCN2)c1 | 12.6 | 25.1 | 5.01 | 56 | 99 |  |  |  | 82 |
| Cn1nccc1-c1ccccc1OCC1=NCCN1 | > 100000 | > 100000 | 39.8 |  | 107 |  |  |  |  |
| c1ccc(-c2ccsc2)c(OCC2=NCCN2)c1 | 15.8 | 12.6 | 0.251 | 103 | 98 |  |  |  | 120 |
| CCN(CC)C(=O)c1ccccc1OCC1=NCCN1 | > 5010 | > 5010 | > 5010 |  |  |  |  |  |  |
| c1ccc(-c2nccs2)c(OCC2=NCCN2)c1 | 20 | 31.6 | 2.51 | 100 | 102 |  |  |  | 113 |
| c1c[nH]c(-c2ccccc2OCC2=NCCN2)c1 | 1 | 6.31 | 1.26 | 104 | 99 | 269 | 32.4 | 53.7 | 111 |
| c1cncc(-c2ccccc2OCC2=NCCN2)c1 | 79.4 | 158 | 2 | 111 | 109 | 1290 | 50.1 | 257 | 38 |
| CS(=O)(=O)Nc1ccc(F)c([C@@H](O)CN)c1 [NS-49] | > 100000 | > 100000 | 316 |  | 86 |  |  |  |  |
| c1ccc(-c2cnccn2)c(OCC2=NCCN2)c1 | 631 | > 100000 | 2.51 | 46 | 97 |  |  |  |  |
| Cc1cccc(-c2ccccc2OCC2=NCCN2)n1 | > 100000 | > 100000 | 126 |  | 80 |  |  |  |  |
| Cc1ccc(-c2ccccc2OCC2=NCCN2)s1 | > 100000 | > 100000 | 25.1 |  | 97 |  |  |  |  |
| c1ccc(-c2ccncc2)c(OCC2=NCCN2)c1 | > 100000 | > 100000 | > 100000 |  |  |  |  |  |  |
| c1csc(-c2ccccc2OCC2=NCCN2)c1 | 3.98 | 15.8 | 1 | 112 | 101 |  |  |  | 93 |
| c1ccc(-c2ccccc2OCC2=NCCN2)cc1 | > 100000 | > 100000 | 3.16 |  |  | 741 | 27.5 | 324 |  |
| Cc1cnsc1-c1ccccc1OCC1=NCCN1 | > 100000 | > 100000 | 12.6 |  | 104 |  |  |  |  |
| c1ccc(-c2ncc[nH]2)c(OCC2=NCCN2)c1 | > 100000 | > 100000 | 100 |  | 122 |  |  |  |  |
| c1ccc(-c2ccoc2)c(OCC2=NCCN2)c1 | 5.01 | 5.01 | 0.501 | 111 | 104 |  |  |  | 126 |
| c1cnc(-c2ccccc2OCC2=NCCN2)nc1 | > 100000 | > 100000 | 1260 |  | 90 |  |  |  |  |
| Cc1cc(-c2ccccc2OCC2=NCCN2)sn1 | > 100000 | > 100000 | 158 |  | 75 |  |  |  |  |
| Cc1csc(-c2ccccc2OCC2=NCCN2)n1 | > 100000 | > 100000 | 25.1 |  | 104 |  |  |  |  |
| Cc1ccoc1-c1ccccc1OCC1=NCCN1 | > 100000 | > 100000 | 3.16 |  | 99 | 776 | 34.7 | 417 |  |
